Experimental findings from ChEMBL document CHEMBL3526140, “Prediction of human intestinal absorption of the prodrug temocapril by in situ single-pass perfusion using rat intestine with modified hydrolase activity” (Drug Metab Dispos, 2011) are described below.

Data set [1] deals with Jejunum. Kind of data set: Apparent absorption clearance in Wistar rat jejunum at 100 uM at pH 6.4 by in-situ single-pass perfusion method. Format: ADME, tissue-based. Particulars: in vivo. An outline of the steps: (§1)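 Rats fasted 18–24 h, anesthetized with intraperitoneal pentobarbital. Isolated cannulated jejunal segment kept at 37°C in Krebs–Henseleit buffer with 3% BSA and 10 mM glucose. Vascular perfusion with Krebs–Henseleit (pH 7.4) at 2.5 ml/min. Lumen perfused at 0.2 ml/min with phosphate buffer (pH 5.4, 6.4 or 7.4) containing 100 µM drug plus FD-4. Luminal and vascular samples assayed by HPLC (UV 258 nm). Parameters normalized to 10 cm intestine. Mean ± S.D., n = 3–6.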

Data set [2] in a line: Partition coefficient, log P between n-octanol and phosphate buffer at pH 7.4. In kind it is physicochemical.
For data set [3], the system named is Jejunum. Kind of data set: Intracellular drug level in Wistar rat jejunum at 100 uM at pH 6.4 by in-situ single-pass perfusion method. Format: ADME, tissue-based. Particulars: in vivo. In short, it runs like this: as §1
For data set [4], the system named is Jejunum. Kind of data set: Drug uptake in Wistar rat jejunum blood vessel assessed as rate of drug appearance at 100 uM at pH 6.4 by in-situ single-pass perfusion method. Format: ADME, tissue-based. Particulars: in vivo, pH 6.4, 100 µM. An outline of the steps: as §1
Data set [5] deals with Jejunum. Kind of data set: Drug uptake in Wistar rat jejunum blood vessel assessed as rate of drug appearance at 100 uM by in-situ single-pass perfusion method. In kind it is ADME, tissue-based. Particulars: in vivo. An outline of the steps:
as §1

Data set [6] has as its system Jejunum. Kind of data set: Drug uptake in Wistar rat jejunum lumen assessed as rate of drug appearance at 100 uM by in-situ single-pass perfusion method. In kind it is ADME, tissue-based. Particulars: in vivo. In short, it runs like this: as §1

For orientation: logD means lipophilicity at a set pH, counting ionised and neutral species. A low value points to a more hydrophilic compound. As to `O=C(O)CN1C[C@@H](c2cccs2)SC[C@H](N[C@@H](CCc2ccccc2)C(=O)O)C1=O` [TEMOCAPRILAT], in data set [1], the “CL(app)” value came to 1.87 µL/min. The compound further returned a logD in data set [2] of 2.5. For the same compound, the Drug uptake is listed as 2.99 nmol/g in data set [3], 0.193 nmol/min in data set [4], 1.22 nmol/min in data set [5] and 2.25 nmol/min in data set [6].
